In ChEMBL document CHEMBL1124097, “9-(2-Fluorobenzyl)-6-(alkylamino)-9H-purines. A new class of anticonvulsant agents” (1988) one finds inhibition in vivo and ED50 data, which are given here for 23 molecules.

Common to all, as to assay type: functional
The subject of experiment [1] is Rattus norvegicus. Kind of experiment: Anticonvulsant activity against maximal electroshock-induced seizures in rats after ip administration at 25 mg/kg (compared to standard). Conditions: route intraperitoneal. (The maximal electroshock test induces tonic seizures with an electrical stimulus.)
Experiment [2] relates to Rattus norvegicus. Kind of experiment: Anticonvulsant activity against maximal electroshock-induced seizures in rats after intraperitoneal administration. The settings on record: ip. In outline: (§1)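 Male Sprague-Dawley rats were protected against maximal electroshock-induced seizures. The ED50 is the dose that protects 50% of animals from the hind-limb extensor component, calculated by the method of Miller. For ED50s given with standard error, at least 12 animals per dose level and four doses per compound were used. Otherwise, three doses with six animals per point were used.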

For experiment [3], the system named is Rattus norvegicus. Nature of the experiment: Anticonvulsant activity against maximal electroshock-induced seizures in rats after oral administration. Put shortly:
as §1

`CNc1ncnc2c1ncn2Cc1cccc(OCc2ccccc2)c1`: the inhibition in vivo – broadly, the change of the read-out against control, counted positive when it falls – at 25 mg/kg in the experiment on Rattus norvegicus [1] came out at 17%. Consider `Fc1ccccc1Cn1cnc2c(NC3CCC3)ncnc21`, for which, in the experiment with Rattus norvegicus [2], the 50% effect level (ED50) was put at a dose of 33 mg/kg.

On to `CNc1ncnc2c1ncn2Cc1c(F)cccc1F`, for which the 50% effect level in the experiment with Rattus norvegicus [3] (ED50) was put at a dose of 2.7 mg/kg.

`CNc1ncnc2c1ncn2Cc1ccc(N)cc1`: in the experiment with Rattus norvegicus [2], the 50% effect level (ED50) was put at a dose of 25 mg/kg.

On to `CC(C)(C)Nc1ncnc2c1ncn2Cc1ccccc1F`, for which the ED50 (in general, the midpoint of the dose-response relation) in the experiment on Rattus norvegicus [2] is above 50 mg/kg. The same measure, in the same setting: next, `CNc1ncnc2c1ncn2Cc1ccccc1C(F)(F)F`: 20 mg/kg. `CNc1ncnc2c1ncn2Cc1c(F)cccc1Cl` gave an ED50 with Rattus norvegicus [2] of 12.5 mg/kg. This ED50 lies about 1.6-fold lower than the previous one.

Turning to `CN(C)c1ncnc2c1ncn2Cc1c(F)cccc1Cl`, the results for the ED50 in the experiment with Rattus norvegicus [2] and in the experiment with Rattus norvegicus [3] were 5 mg/kg and 10 mg/kg, respectively.

`CNc1ncnc2c1ncn2Cc1ccccc1C`: the ED50 came out at 10 mg/kg in the experiment on Rattus norvegicus [2] and 25 mg/kg in the experiment with Rattus norvegicus [3]. As to `CNc1ncnc2c1ncn2Cc1ccccc1`, the ED50 in the experiment with Rattus norvegicus [2] was 5 mg/kg; in the experiment with Rattus norvegicus [3], 12 mg/kg. The molecule `CNc1ncnc2c1ncn2Cc1cccc(F)c1` gave an ED50 with Rattus norvegicus [2] of 7 mg/kg.

`CNc1ncnc2c1ncn2Cc1ccc(F)cc1F` displayed an ED50 in the experiment on Rattus norvegicus [2] of 20 mg/kg. On to `Nc1ncnc2c1ncn2Cc1ccccc1F`, for which the ED50 came to 4.5 mg/kg in the experiment with Rattus norvegicus [2] and 12 mg/kg in the experiment on Rattus norvegicus [3]. In the experiment with Rattus norvegicus [1], `CNc1ncnc2c1ncn2Cc1cccc(O)c1` registered an inhibition in vivo at 25 mg/kg of 0%. As to `Fc1ccccc1Cn1cnc2c(N3CCCC3)ncnc21`, the ED50 in the experiment on Rattus norvegicus [2] came out at 12.5 mg/kg; in the experiment with Rattus norvegicus [3] it was 35 mg/kg. In the same order, the values of `CNc1ncnc2c1ncn2Cc1cccc(F)c1F` are 18 mg/kg and above 50 mg/kg. `Fc1ccccc1Cn1cnc2c(N3CCC3)ncnc21` showed an ED50 in the experiment on Rattus norvegicus [2] above 50 mg/kg. For `CN(C)c1ncnc2c1ncn2Cc1ccccc1`, the ED50 with Rattus norvegicus [2] was determined as 6 mg/kg; in the experiment on Rattus norvegicus [3], 12 mg/kg.

As for `CNc1ncnc2c1ncn2Cc1ccccc1Cl`, the ED50 in the experiment on Rattus norvegicus [2] turned out to be 6.2 mg/kg; in the experiment on Rattus norvegicus [3] it was 12.5 mg/kg. On to `CNc1ncnc2c1ncn2Cc1ccc(F)cc1`, for which the inhibition in vivo at 25 mg/kg in the experiment with Rattus norvegicus [1] was 33%. On the same count and under the same terms, next, `CNc1ncnc2c1ncn2Cc1ccc([N+](=O)[O-])cc1`: 0%.

For `CN(C=O)c1ncnc2c1ncn2Cc1ccccc1F`, the ED50 with Rattus norvegicus [2] came out at 11 mg/kg; with Rattus norvegicus [3], 25 mg/kg.

The molecule `O=C1NC(=O)C(c2ccccc2)(c2ccccc2)N1` [PHENYTOIN] registered an ED50 in the experiment on Rattus norvegicus [2] of 9.6 mg/kg.
